Data taken from publication PMC5084670 (Cancer Science, 2016).
Marks after values point to notes of the source that are not given here.

Experiment: Phase I dose-escalation study: safety, adverse events
Format: in vivo, human
In short: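 Oral test compound was given once daily in 28-day cycles after a 7-day single-dose run-in, in Japanese and Hong Kong/Taiwan groups escalated separately. Toxicity was graded by CTCAE v3.0 using laboratory tests, physical examination, vital signs, weight and periodic ECG. DLTs were grade 3–4 events over the run-in plus cycle 1. MTD was set by an adaptive Bayesian logistic regression model with overdose control.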

[1] = group 1, 400 mg q.d. (n = 12), All grades
[2] = group 1, 400 mg q.d. (n = 12), Grade 3
[3] = group 1, 400 mg q.d. (n = 12), Grade 4
[4] = group 1, 600 mg q.d. (n = 9), All grades
[5] = group 1, 600 mg q.d. (n = 9), Grade 3

Cc1c(C(=O)Nc2ccc(N3C[C@@H](C)O[C@@H](C)C3)nc2)cccc1-c1ccc(OC(F)(F)F)cc1 [Sonidegib]
Maximum CK level (a patient receiving 600 mg): 40 400 IU/L | Myoglobin level at maximum CK level (a patient receiving 600 mg): 5320 ng/mL | Deaths (both groups): no deaths were reported | Recommended dose (RD) (both groups, East Asian patients): 400 mg q.d. | Changes in electrocardiogram parameters (during the course of treatment): No clinically significant changes | Recommended dose (RD) (group 1 (Japanese)): 400 mg q.d. | Grade 3 /4 Creatine kinase elevation during all study period (group 1 (Japanese), 400 mg qd, N = 12): 2 (17) ^† n (%) | Grade 3 /4 Creatine kinase elevation during all study period (group 1 (Japanese), 600 mg qd, N = 9): 5 (56) ^† n (%) | Grade 3 /4 Creatine kinase elevation during all study period (group 1 (Japanese), All patients, N = 21): 7 (33) n (%) | DLT in cycle 1 (creatine kinase elevation) (group 1, 400 mg): single DLT | Alopecia (drug-related adverse event) [1]: 2 (17) n (%) | Blood creatine kinase increased (drug-related adverse event) [1]: 2 (17) n (%) | Decreased level of consciousness (drug-related adverse event) [1]: 0 (0) n (%) | Dysgeusia (drug-related adverse event) [1]: 1 (8) n (%) | Fatigue (drug-related adverse event) [1]: 2 (17) n (%) | Hepatic function abnormal (drug-related adverse event) [1]: 2 (17) n (%) | Hyperglycemia (drug-related adverse event) [1]: 0 (0) n (%) | Lymphopenia (drug-related adverse event) [1]: 0 (0) n (%) | Muscle spasms (drug-related adverse event) [1]: 1 (8) n (%) | Muscle weakness (drug-related adverse event) [1]: 0 (0) n (%) | Myalgia (drug-related adverse event) [1]: 2 (17) n (%) | Myoglobin blood increased (drug-related adverse event) [1]: 0 (0) n (%) | Nausea (drug-related adverse event) [1]: 1 (8) n (%) | Rhabdomyolysis (drug-related adverse event) [1]: 1 (8) n (%) | Alopecia (drug-related adverse event) [2]: 0 (0) n (%) | Blood creatine kinase increased (drug-related adverse event) [2]: 1 (8) n (%) | Decreased level of consciousness (drug-related adverse event) [2]: 0 (0) n (%) | Dysgeusia (drug-related adverse event) [2]: 0 (0) n (%) | Fatigue (drug-related adverse event) [2]: 0 (0) n (%) | Hepatic function abnormal (drug-related adverse event) [2]: 1 (8) n (%) | Hyperglycemia (drug-related adverse event) [2]: 0 (0) n (%) | Lymphopenia (drug-related adverse event) [2]: 0 (0) n (%) | Muscle spasms (drug-related adverse event) [2]: 0 (0) n (%) | Muscle weakness (drug-related adverse event) [2]: 0 (0) n (%) | Myalgia (drug-related adverse event) [2]: 0 (0) n (%) | Myoglobin blood increased (drug-related adverse event) [2]: 0 (0) n (%) | Nausea (drug-related adverse event) [2]: 0 (0) n (%) | Rhabdomyolysis (drug-related adverse event) [2]: 0 (0) n (%) | Alopecia (drug-related adverse event) [3]: 0 (0) n (%) | Blood creatine kinase increased (drug-related adverse event) [3]: 0 (0) n (%) | Decreased level of consciousness (drug-related adverse event) [3]: 0 (0) n (%) | Dysgeusia (drug-related adverse event) [3]: 0 (0) n (%) | Fatigue (drug-related adverse event) [3]: 0 (0) n (%) | Hepatic function abnormal (drug-related adverse event) [3]: 0 (0) n (%) | Hyperglycemia (drug-related adverse event) [3]: 0 (0) n (%) | Lymphopenia (drug-related adverse event) [3]: 0 (0) n (%) | Muscle spasms (drug-related adverse event) [3]: 0 (0) n (%) | Muscle weakness (drug-related adverse event) [3]: 0 (0) n (%) | Myalgia (drug-related adverse event) [3]: 0 (0) n (%) | Myoglobin blood increased (drug-related adverse event) [3]: 0 (0) n (%) | Nausea (drug-related adverse event) [3]: 0 (0) n (%) | Rhabdomyolysis (drug-related adverse event) [3]: 1 (8) n (%) | Additional patients with grade 3 or 4 CK elevation after cycle 1 (group 1, 600 mg): four | DLT in cycle 1 (creatine kinase elevation) (group 1, 600 mg): single DLT | Alopecia (drug-related adverse event) [4]: 2 (22) n (%) | Blood creatine kinase increased (drug-related adverse event) [4]: 5 (56) n (%) | Decreased level of consciousness (drug-related adverse event) [4]: 1 (11) n (%) | Dysgeusia (drug-related adverse event) [4]: 2 (22) n (%) | Fatigue (drug-related adverse event) [4]: 2 (22) n (%) | Hepatic function abnormal (drug-related adverse event) [4]: 3 (33) n (%) | Hyperglycemia (drug-related adverse event) [4]: 1 (11) n (%) | Lymphopenia (drug-related adverse event) [4]: 1 (11) n (%) | Muscle spasms (drug-related adverse event) [4]: 1 (11) n (%) | Muscle weakness (drug-related adverse event) [4]: 1 (11) n (%) | Myalgia (drug-related adverse event) [4]: 4 (44) n (%) | Myoglobin blood increased (drug-related adverse event) [4]: 1 (11) n (%) | Nausea (drug-related adverse event) [4]: 2 (22) n (%) | Rhabdomyolysis (drug-related adverse event) [4]: 1 (11) n (%) | Alopecia (drug-related adverse event) [5]: 0 (0) n (%) | Blood creatine kinase increased (drug-related adverse event) [5]: 2 (22) n (%) | Decreased level of consciousness (drug-related adverse event) [5]: 0 (0) n (%) | Dysgeusia (drug-related adverse event) [5]: 0 (0) n (%) | Fatigue (drug-related adverse event) [5]: 0 (0) n (%) | Hepatic function abnormal (drug-related adverse event) [5]: 1 (11) n (%) | Hyperglycemia (drug-related adverse event) [5]: 1 (11) n (%)
